The record followed here is ChEMBL document CHEMBL2331224 (J Med Chem, 2013).

Structures are written as SMILES. pEC50: −log10 of the molar value. Active and inactive are the calls of the source. The calls are words filed in the database; no cut-off is given here. Bounds are passed on as bounds.

The target in series [1] is T1, Retinoic acid receptor beta (Homo sapiens) (UniProt P10826).
T1 sequence (whole entry): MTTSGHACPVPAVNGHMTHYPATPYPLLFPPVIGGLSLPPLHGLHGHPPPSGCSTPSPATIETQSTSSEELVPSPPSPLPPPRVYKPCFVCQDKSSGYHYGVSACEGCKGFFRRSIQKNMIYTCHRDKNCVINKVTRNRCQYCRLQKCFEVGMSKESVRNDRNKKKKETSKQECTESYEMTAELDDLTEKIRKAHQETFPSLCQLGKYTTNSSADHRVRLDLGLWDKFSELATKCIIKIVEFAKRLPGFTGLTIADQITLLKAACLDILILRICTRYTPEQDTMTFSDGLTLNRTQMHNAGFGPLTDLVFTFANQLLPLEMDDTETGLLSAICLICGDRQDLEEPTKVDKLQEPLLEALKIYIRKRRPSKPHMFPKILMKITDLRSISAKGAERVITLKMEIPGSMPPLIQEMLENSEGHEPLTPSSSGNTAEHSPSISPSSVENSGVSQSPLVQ
In words: Transactivation of RARbeta (unknown origin) by luciferase reporter gene assay relative to Am80. A general note: A reporter such as luciferase makes a cellular process visible.

For series [2], the target named is T2, Retinoic acid receptor alpha (Homo sapiens) (UniProt P10276).
T2 sequence (whole entry): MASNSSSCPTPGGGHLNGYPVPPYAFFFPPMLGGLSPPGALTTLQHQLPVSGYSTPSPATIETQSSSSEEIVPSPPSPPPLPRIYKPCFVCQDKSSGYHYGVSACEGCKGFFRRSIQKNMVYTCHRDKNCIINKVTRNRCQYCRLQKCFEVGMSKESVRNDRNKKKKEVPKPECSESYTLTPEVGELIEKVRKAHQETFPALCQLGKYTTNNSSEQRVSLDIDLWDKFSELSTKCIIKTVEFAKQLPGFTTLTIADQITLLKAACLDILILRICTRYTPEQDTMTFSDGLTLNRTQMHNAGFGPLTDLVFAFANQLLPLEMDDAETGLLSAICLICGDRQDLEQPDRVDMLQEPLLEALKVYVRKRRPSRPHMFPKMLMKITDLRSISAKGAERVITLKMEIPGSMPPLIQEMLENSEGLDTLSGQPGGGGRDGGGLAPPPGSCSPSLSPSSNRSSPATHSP
In words: Transactivation of RARalpha (unknown origin) by luciferase reporter gene assay relative to Am80.

The test system of series [3] is Mus musculus. In words: Toxicity against KKAy mouse assessed as blood urea nitrogen level at 10 mg/kg/day, po for 14 days (reference value: 21.9 +/- 1.1 mg/dL). Type of series: organism-based. The arrangement: route oral. The note with it: in vivo, 336 h.
In series [4] the target is T3, Retinoic acid receptor RXR-gamma (Homo sapiens) (UniProt P48443).
T3 sequence (whole entry): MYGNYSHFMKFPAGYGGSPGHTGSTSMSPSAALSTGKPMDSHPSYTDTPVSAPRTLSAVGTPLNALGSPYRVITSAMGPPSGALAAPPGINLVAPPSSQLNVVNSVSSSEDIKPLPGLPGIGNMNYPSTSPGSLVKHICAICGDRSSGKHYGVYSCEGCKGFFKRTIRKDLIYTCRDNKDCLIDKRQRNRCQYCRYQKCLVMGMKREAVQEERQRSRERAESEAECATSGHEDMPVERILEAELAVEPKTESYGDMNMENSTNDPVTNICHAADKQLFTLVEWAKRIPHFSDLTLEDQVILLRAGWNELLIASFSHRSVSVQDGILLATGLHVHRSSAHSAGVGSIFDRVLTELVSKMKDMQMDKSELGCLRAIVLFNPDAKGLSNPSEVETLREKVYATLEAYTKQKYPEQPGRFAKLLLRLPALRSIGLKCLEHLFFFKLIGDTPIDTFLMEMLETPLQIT
The series can be described thus: Partial agonist activity at RXRgamma (unknown origin) by luciferase reporter gene assay relative to LGD1069.

Series [5] has as its target T4, Retinoic acid receptor RXR-alpha (Homo sapiens, UniProt P19793).
T4 sequence (P19793 whole entry): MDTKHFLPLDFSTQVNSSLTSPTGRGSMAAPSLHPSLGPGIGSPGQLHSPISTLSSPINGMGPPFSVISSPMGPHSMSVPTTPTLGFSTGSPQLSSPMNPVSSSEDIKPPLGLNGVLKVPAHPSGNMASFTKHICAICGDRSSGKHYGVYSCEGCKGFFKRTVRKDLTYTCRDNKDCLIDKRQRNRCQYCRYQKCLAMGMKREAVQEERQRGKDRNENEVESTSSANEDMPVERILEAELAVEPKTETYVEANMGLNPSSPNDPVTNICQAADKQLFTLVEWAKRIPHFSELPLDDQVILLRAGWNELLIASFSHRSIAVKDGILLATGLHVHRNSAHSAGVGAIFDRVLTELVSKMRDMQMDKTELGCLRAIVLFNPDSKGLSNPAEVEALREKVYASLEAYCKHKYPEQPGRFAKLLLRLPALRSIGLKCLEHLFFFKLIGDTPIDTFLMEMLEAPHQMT
In words: Partial agonist activity at RXRalpha (unknown origin) expressed in COS1 cells after 18 hrs by luciferase reporter gene assay. The series is classed as cell-based, COS-1. In outline:
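COS-1 cells in DMEM with 10% FBS at 37 °C, 5% CO2, transfected with RXRα, an RXR-response-element luciferase reporter and a SEAP background vector. Cells were seeded at about 2.0 × 10⁴ per well with compound (DMSO below 1%) for 18 h. Luciferase was normalized to SEAP and expressed relative to 1 μM reference RXR full agonist as 100%. EC50 came from full dose-response curves. Triplicates, at least three experiments.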

The target in series [6] is Retinoic acid receptor RXR-alpha/oxysterols receptor LXR-alpha (Homo sapiens) (UniProt P19793+Q13133). The series can be described thus: Transactivation of LXRalpha/RXRalpha (unknown origin) by luciferase reporter gene assay relative to carba-T0901317. Type of series: protein-complex assay. In outline:
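Heterodimer reporter in COS-1 cells co-transfected with RXRα (0.5 μg), partner receptor (LXRα for line 2, PPARγ for line 3; 0.5 μg), partner response element-luciferase (4.0 μg), and SEAP. Compound (DMSO below 1%) with ~2.0 × 10⁴ cells/well, 18 h, 37 °C; luciferase normalized to SEAP; triplicate, three runs.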

For the next series, the system named is Plasma. In words: Plasma concentration in ICR mouse at 30 mg/kg, po by HPLC analysis. The series is classed as ADME, organism-based. Also noted: dose 30 mg/kg, route oral. Particulars: read-out: Cp, in vivo. In outline:
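Six-week-old male ICR mice (n = 6−9) got a single oral 30 mg/kg dose in 1% ethanol/0.5% CMC in water, 10 mL/kg. Plasma was extracted with ethyl acetate and reconstituted in methanol. Reversed-phase HPLC (ODS-3, 40 °C, methanol:33.3 mM ammonium acetate pH 5.0 85:15, UV 280 nm), quantified against an authentic-compound calibration plot.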

In series [7] the test system is Mus musculus. The series can be described thus: Toxicity in ICR mouse assessed as development of hepatomegaly at 30 mg/kg/day, po for 7 days. The series is classed as organism-based. Also noted: route oral. Particulars: in vivo, 168 h. In outline:
(§1)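 Male ICR mice, 6−7 weeks old, four per cage, grouped by body weight. Oral 30 mg/kg or vehicle (1% ethanol/0.5% CMC in water, 10 mL/kg) once daily for 7 days, body weight recorded daily. After overnight fasting, mice were weighed under ether, and liver was removed and weighed. Serum was analysed on a dry-chemistry analyser for TG, TCHO, ALP, CRE, BUN and other markers. n = 7−23, ANOVA.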

Series [8] concerns Mus musculus. In words: Toxicity in ICR mouse assessed as increase in blood total cholesterol level at 30 mg/kg/day, po for 7 days. The series is classed as organism-based. The note with it: in vivo, 168 h. The arrangement: route oral. In short, it runs like this: as §1

Broadly, the pEC50 is the EC50 on a negative log10 scale, so that one unit is a factor of ten. Higher therefore signals a low EC50. On to `Cc1cc2c(cc1-n1c(C(F)(F)F)nc3cc(C(=O)O)ccc31)C(C)(C)CCC2(C)C`, for which the result in series [1], in [2], in series [4] and in [6] was Active. For the same compound, the Activity with Mus musculus [3] is 22.5 mg/dL; in the series on Mus musculus [7] it was “Toxic”; in the series on Mus musculus [8], “Non-toxic”. The compound also had a pEC50 in series [5] of 7.82. Further, the concentration with Plasma was more than 6 µM.
